Laboratory results published in ChEMBL document CHEMBL4400562, “Plumbagin Increases Paclitaxel-Induced Cell Death and Overcomes Paclitaxel Resistance in Breast Cancer Cells through ERK-Mediated Apoptosis Induction” (J Nat Prod, 2019).
Calls of active or inactive are those of the source. The calls are words filed in the database; no cut-off is given here.

Legend:
MCF7 [1] = test: Induction of apoptosis in human MCF7 cells at 1 nM after 24 hrs by Annexin V-phycoerythrin/7-AAD staining based flow cytometric analysis relative to control; format: functional
BT-474 [2] = test: Induction of apoptosis in human BT474 cells at 2 nM after 24 hrs by Annexin V-phycoerythrin/7-AAD staining based flow cytometric analysis relative to control; format: functional
MDA-MB-468 [3] = test: Induction of apoptosis in human MDA-MB-468 cells at 1 nM after 24 hrs by Annexin V-phycoerythrin/7-AAD staining based flow cytometric analysis relative to control; format: functional
MDA-MB-468 [4] = test: Synergistic cytotoxicity against human MDA-MB-468 cells assessed as combination index at 0.5 to 2 uM after 24 hrs in presence of 5 to 20 nM of paclitaxel by MTT assay; format: functional
Procedure, shortened: (§1)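 The Chou–Talalay median-effect method was applied to 24 h MTT viability data. Five fixed-ratio plumbagin (μM)/paclitaxel (nM) combinations were used: for MCF-7 1/0.5, 2/1, 3/3, 4/5, 5/10. Cell-line-specific series were used for BT474 and MDA-MB-468. Single agents were run in parallel. CI was computed at several effect levels.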

BT-474 [5] = test: Synergistic cytotoxicity against human BT474 cells assessed as combination index at 1 to 5 uM after 24 hrs in presence of 0.1 to 20 nM of paclitaxel by MTT assay; format: functional; procedure, shortened: as §1
MCF7 [6] = test: Synergistic cytotoxicity against human MCF7 cells assessed as combination index at 1 to 5 uM after 24 hrs in presence of 0.5 to 10 nM of paclitaxel by MTT assay; format: functional; procedure, shortened: as §1
MCF7 [7] = test: Induction of apoptosis in human MCF7 cells up to 3 uM after 24 hrs in presence of 1 nM of paclitaxel by Annexin V-phycoerythrin/7-AAD staining based flow cytometric analysis relative to control; format: functional
Procedure, shortened: (§2)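 Cells were treated for 24 h with single agents or combinations, then washed in annexin-binding buffer and stained with annexin V-PE and 7-AAD for 30 min at 15 °C in the dark. Apoptotic fraction was read by flow cytometry. DMSO was 0.5% final. Data from at least three independent experiments, one-way ANOVA with Tukey's test.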

BT-474 [8] = test: Induction of apoptosis in human BT474 cells up to 2.5 uM after 24 hrs in presence of 2 nM of paclitaxel by Annexin V-phycoerythrin/7-AAD staining based flow cytometric analysis relative to control; format: functional; procedure, shortened: as §2
MCF7 [9] = test: Induction of apoptosis in human MCF7 cells pre-treated with ERK1/2 siRNA at 2 uM in presence of 1 nM paclitaxel by Annexin V-phycoerythrin/7-AAD staining based flow cytometric analysis relative to control; format: functional, cell-based
Procedure, shortened: (§3)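 Cells were transiently transfected for 24 h with ERK1 and ERK2 siRNA (0.5 μg) or scrambled control siRNA, with knockdown checked by Western blot. Cells were then treated for 24 h with the combination, stained with annexin V-PE and 7-AAD, and analysed by flow cytometry. Apoptosis was compared against control-siRNA cells.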

MDA-MB-468 [10] = test: Induction of apoptosis in human MDA-MB-468 cells at 0.2 uM after 24 hrs in presence of 1 nM of paclitaxel by Annexin V-phycoerythrin/7-AAD staining based flow cytometric analysis relative to control; format: functional; procedure, shortened: as §2
MDA-MB-468 [11] = test: Induction of apoptosis in human MDA-MB-468 cells at 0.5 uM after 24 hrs in presence of 1 nM of paclitaxel by Annexin V-phycoerythrin/7-AAD staining based flow cytometric analysis relative to control; format: functional; procedure, shortened: as §2
[12] = molecular target: T1, Mitogen-activated protein kinase; ERK1/ERK2 (Homo sapiens) (UniProt P27361+P28482); test: Inhibition of ERK1/2 in human MCF7 cells assessed as reduction in EGF-induced phosphorylation of ERK1/2 level up to 1 uM preincubated for 24 hrs followed by EGF addition and measured after 30 mins by Western blot analysis; format: cell-based
[13] = molecular target: T1, Mitogen-activated protein kinase; ERK1/ERK2 (Homo sapiens); test: Inhibition of ERK1/2 in human BT474 cells assessed as reduction in EGF-induced phosphorylation of ERK1/2 level up to 1 uM preincubated for 24 hrs followed by EGF addition and measured after 30 mins by Western blot analysis; format: cell-based
[14] = molecular target: T1, Mitogen-activated protein kinase; ERK1/ERK2 (Homo sapiens); test: Inhibition of ERK1/2 in human MDA-MB-468 cells assessed as reduction in EGF-induced phosphorylation of ERK1/2 level up to 0.5 uM preincubated for 24 hrs followed by EGF addition and measured after 30 mins by Western blot analysis; format: cell-based
[15] = molecular target: T1, Mitogen-activated protein kinase; ERK1/ERK2 (Homo sapiens); test: Inhibition of ERK1/2 in human MCF7 cells assessed as reduction in EGF-induced phosphorylation of ERK1/2 at Thr202/Tyr204 residues up to 3 uM preincubated for 1 hrs followed by EGF addition and measured after 30 mins by AlphaScreen analysis relative to control; format: cell-based
[16] = molecular target: T1, Mitogen-activated protein kinase; ERK1/ERK2 (Homo sapiens); test: Inhibition of ERK1/2 in human BT474 cells assessed as reduction in EGF-induced phosphorylation of ERK1/2 at Thr202/Tyr204 residues up to 2 uM preincubated for 1 hrs followed by EGF addition and measured after 30 mins by AlphaScreen analysis relative to control; format: cell-based
[17] = molecular target: T1, Mitogen-activated protein kinase; ERK1/ERK2 (Homo sapiens); test: Inhibition of ERK1/2 in human MDA-MB-468 cells assessed as reduction in EGF-induced phosphorylation of ERK1/2 at Thr202/Tyr204 residues up to 1 uM preincubated for 1 hrs followed by EGF addition and measured after 30 mins by AlphaScreen analysis relative to control; format: cell-based
[18] = molecular target: T1, Mitogen-activated protein kinase; ERK1/ERK2 (Homo sapiens); test: Inhibition of ERK1/2 in human MCF7 cells assessed as reduction in paclitaxel-induced phosphorylation of ERK1/2 at Thr202/Tyr204 residues up to 3 uM preincubated for 1 hrs followed by 1 nM paclitaxel addition and measured after 30 mins by AlphaScreen analysis relative to control; format: cell-based
[19] = molecular target: T1, Mitogen-activated protein kinase; ERK1/ERK2 (Homo sapiens); test: Inhibition of ERK1/2 in human BT474 cells assessed as reduction in paclitaxel-induced phosphorylation of ERK1/2 at Thr202/Tyr204 residues up to 2 uM preincubated for 1 hrs followed by 1 nM paclitaxel addition and measured after 30 mins by AlphaScreen analysis relative to control; format: cell-based
[20] = molecular target: T1, Mitogen-activated protein kinase; ERK1/ERK2 (Homo sapiens); test: Inhibition of ERK1/2 in human MDA-MB-468 cells assessed as reduction in paclitaxel-induced phosphorylation of ERK1/2 at Thr202/Tyr204 residues up to 1 uM preincubated for 1 hrs followed by 1 nM paclitaxel addition and measured after 30 mins by AlphaScreen analysis relative to control; format: cell-based
MDA-MB-468 [21] = test: Induction of apoptosis in human MDA-MB-468 cells pre-treated with ERK1/2 siRNA at 0.2 uM in presence of 1 nM paclitaxel by Annexin V-phycoerythrin/7-AAD staining based flow cytometric analysis relative to control; format: functional; procedure, shortened: as §3
BT-474 [22] = test: Induction of apoptosis in human BT474 cells pre-treated with ERK1/2 siRNA at 1.5 uM in presence of 2 nM paclitaxel by Annexin V-phycoerythrin/7-AAD staining based flow cytometric analysis relative to control; format: functional, cell-based; procedure, shortened: as §3
MCF7 [23] = test: Cytotoxicity against human MCF7 cells assessed as reduction in cell viability after 24 hrs by MTT assay; details: MCF7, 24 h
MCF7/PTX [24] = test: Cytotoxicity against paclitaxel-resistant human MCF7/PTX cells assessed as reduction in cell viability after 24 hrs by MTT assay; format: functional, cell-based
Procedure, shortened: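 MTT viability after 24 h exposure. MCF-7/PTX cells were derived from MCF-7 by three months of culture in rising paclitaxel (0.4 to 6.0 nM). Cells grew in RPMI with 10% FBS at 37 °C, 5% CO2. Compounds were dissolved in DMSO, 0.5% final. At least three independent experiments.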

MCF7/PTX [25] = test: Induction of apoptosis in paclitaxel-resistant human MCF7/PTX cells at 3 uM after 24 hrs by Annexin V-phycoerythrin/7-AAD staining based flow cytometric analysis relative to control; format: functional; procedure, shortened: as §2
MCF7 [26] = test: Induction of apoptosis in human MCF7 cells at 3 uM after 24 hrs by Annexin V-phycoerythrin/7-AAD staining based flow cytometric analysis relative to control; format: functional; procedure, shortened: as §2
[27] = molecular target: T1, Mitogen-activated protein kinase; ERK1/ERK2 (Homo sapiens); test: Inhibition of ERK1/2 in paclitaxel-resistant human MCF7/PTX cells assessed as reduction in paclitaxel-induced phosphorylation of ERK1/2 at Thr202/Tyr204 residues up to 3 uM preincubated for 1 hrs followed by 1 nM paclitaxel addition and measured after 30 mins by AlphaScreen analysis; format: cell-based
MCF7/PTX [28] = test: Potentiation of paclitaxel-induced apoptosis in paclitaxel-resistant human MCF7/PTX cells at 2 uM after 24 hrs by Annexin V-phycoerythrin/7-AAD staining based flow cytometric analysis; format: functional, cell-based; procedure, shortened: as §2

T1 sequence (P27361 whole entry, looked up): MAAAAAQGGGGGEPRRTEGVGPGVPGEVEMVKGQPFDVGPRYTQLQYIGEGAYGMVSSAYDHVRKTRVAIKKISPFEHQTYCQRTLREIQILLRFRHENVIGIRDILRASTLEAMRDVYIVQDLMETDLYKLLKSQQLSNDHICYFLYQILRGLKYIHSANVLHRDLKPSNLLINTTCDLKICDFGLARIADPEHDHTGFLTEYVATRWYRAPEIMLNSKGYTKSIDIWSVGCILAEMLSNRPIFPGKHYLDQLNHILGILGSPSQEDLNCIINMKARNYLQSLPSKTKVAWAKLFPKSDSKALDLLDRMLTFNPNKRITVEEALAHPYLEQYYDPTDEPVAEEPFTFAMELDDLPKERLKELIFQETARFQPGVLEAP
T1 sequence (P28482 whole entry, looked up): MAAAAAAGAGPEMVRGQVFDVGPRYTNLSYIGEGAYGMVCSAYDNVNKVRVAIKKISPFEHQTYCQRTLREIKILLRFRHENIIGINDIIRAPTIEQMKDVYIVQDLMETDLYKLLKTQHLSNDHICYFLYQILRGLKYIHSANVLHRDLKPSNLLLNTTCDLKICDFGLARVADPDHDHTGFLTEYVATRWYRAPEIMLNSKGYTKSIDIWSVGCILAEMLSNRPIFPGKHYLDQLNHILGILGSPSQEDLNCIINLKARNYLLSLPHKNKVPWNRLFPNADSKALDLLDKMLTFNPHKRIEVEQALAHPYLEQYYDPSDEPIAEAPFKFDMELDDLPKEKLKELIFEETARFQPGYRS

Structure (SMILES): CC(=O)O[C@H]1C(=O)[C@@]2(C)[C@H]([C@H](OC(=O)c3ccccc3)[C@]3(O)C[C@H](OC(=O)[C@H](O)[C@@H](NC(=O)c4ccccc4)c4ccccc4)C(C)=C1C3(C)C)[C@]1(OC(C)=O)CO[C@@H]1C[C@@H]2O [PACLITAXEL]
- Activity (MCF7 [1]): 10 - 15%
- Activity (BT-474 [2]): 10 - 15%
- Activity (MDA-MB-468 [3]): 10 - 15%

Structure (SMILES): CC1=CC(=O)c2c(O)cccc2C1=O [PLUMBAGIN]
- CI (MDA-MB-468 [4]): 0.5 - 1
- CI (BT-474 [5]): 0.6
- CI (MCF7 [6]): 0.9
- Activity (MCF7 [7]): 10%
- Activity (BT-474 [8]): 15%
- Activity (MCF7 [9]): Active
- Activity (MDA-MB-468 [10]): 20%
- Activity (MDA-MB-468 [11]): 35%
- inhibition [12]: Active
- inhibition [13]: Active
- inhibition [14]: Active
- inhibition [15]: Active
- inhibition [16]: Active
- inhibition [17]: Active
- inhibition [18]: Active
- inhibition [19]: Active
- inhibition [20]: Active
- Activity (MDA-MB-468 [21]): 25%
- Activity (BT-474 [22]): Active
- IC50 (MCF7 [23]): 3.5 µM
- IC50 (MCF7/PTX [24]): 3.5 µM
- Activity (MCF7/PTX [25]): 20%
- Activity (MCF7 [26]): 20%
- inhibition [27]: Active
- Activity (MCF7/PTX [28]): Active
